Experimental data taken from ChEMBL document CHEMBL1777716, “Identification and optimisation of novel sulfonamide, selective vasopressin V1B receptor antagonists” (Bioorg Med Chem Lett, 2011).
≈ marks a conversion by molar mass, not a printed value. Calls of active or inactive are those of the source. The rule behind the calls is not given here. Non-standard residues stand in square brackets, D forms with d. Residues, ends and D or L forms follow the SMILES beside them. *: point of attachment. 2Nal = N[C@@H](Cc1ccc2ccccc2c1)C(=O)O; Mtr = COc1cc(C)c(S(=O)(=O)*)c(C)c1C; Piperidide = C1CCN(*)CC1

What was measured:
Vasopressin V1b receptor [1] = target: T1, Vasopressin V1b receptor (Homo sapiens, UniProt P47901); assay: Displacement of [3H]-AVP from human vasopressin V1B receptor expressed in CHO cells; assay type: cell-based
T1 sequence (P47901 whole entry): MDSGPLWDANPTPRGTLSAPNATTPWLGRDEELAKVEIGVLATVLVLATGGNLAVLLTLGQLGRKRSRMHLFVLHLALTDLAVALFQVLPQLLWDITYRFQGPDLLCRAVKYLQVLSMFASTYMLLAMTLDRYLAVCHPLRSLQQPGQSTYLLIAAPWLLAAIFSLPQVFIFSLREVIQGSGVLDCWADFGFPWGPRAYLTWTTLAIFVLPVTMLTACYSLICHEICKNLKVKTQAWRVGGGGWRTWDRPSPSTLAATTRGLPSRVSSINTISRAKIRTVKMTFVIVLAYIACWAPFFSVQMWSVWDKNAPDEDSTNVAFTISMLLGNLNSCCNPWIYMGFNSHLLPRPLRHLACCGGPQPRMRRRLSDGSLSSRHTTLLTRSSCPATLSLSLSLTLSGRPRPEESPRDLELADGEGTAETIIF
Summary of the method: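 Whole-cell binding in CHO cells expressing human receptor, [³H]AVP tracer, increasing compound concentrations; nonspecific binding with 10 µM lysine vasopressin. Affinity (Ki) from non-linear regression of specific binding versus concentration; mean of at least 2 independent experiments run in duplicate.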

[2] = target: 5-hydroxytryptamine receptor 6 (Homo sapiens) (UniProt P50406); assay: Binding affinity to 5HT6 receptor
Sequence of 5-hydroxytryptamine receptor 6 (Homo sapiens) (P50406 whole entry): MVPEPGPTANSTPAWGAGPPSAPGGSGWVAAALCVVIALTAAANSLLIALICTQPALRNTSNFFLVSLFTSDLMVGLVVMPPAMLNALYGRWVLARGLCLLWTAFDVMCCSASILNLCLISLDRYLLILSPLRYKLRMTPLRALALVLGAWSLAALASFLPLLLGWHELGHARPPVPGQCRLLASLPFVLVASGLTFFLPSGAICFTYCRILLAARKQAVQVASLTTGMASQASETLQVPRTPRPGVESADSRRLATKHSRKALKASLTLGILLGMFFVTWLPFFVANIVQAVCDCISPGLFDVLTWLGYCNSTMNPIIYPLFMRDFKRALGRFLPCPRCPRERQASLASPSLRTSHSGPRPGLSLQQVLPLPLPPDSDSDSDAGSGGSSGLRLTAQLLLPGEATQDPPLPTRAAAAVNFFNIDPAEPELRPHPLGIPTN

Vasopressin V1a receptor = Vasopressin V1a receptor (Homo sapiens, UniProt P37288); assay: Displacement of [3H]-AVP from human vasopressin V1A receptor expressed in CHO cell membranes
Sequence of Vasopressin V1a receptor (P37288 whole entry): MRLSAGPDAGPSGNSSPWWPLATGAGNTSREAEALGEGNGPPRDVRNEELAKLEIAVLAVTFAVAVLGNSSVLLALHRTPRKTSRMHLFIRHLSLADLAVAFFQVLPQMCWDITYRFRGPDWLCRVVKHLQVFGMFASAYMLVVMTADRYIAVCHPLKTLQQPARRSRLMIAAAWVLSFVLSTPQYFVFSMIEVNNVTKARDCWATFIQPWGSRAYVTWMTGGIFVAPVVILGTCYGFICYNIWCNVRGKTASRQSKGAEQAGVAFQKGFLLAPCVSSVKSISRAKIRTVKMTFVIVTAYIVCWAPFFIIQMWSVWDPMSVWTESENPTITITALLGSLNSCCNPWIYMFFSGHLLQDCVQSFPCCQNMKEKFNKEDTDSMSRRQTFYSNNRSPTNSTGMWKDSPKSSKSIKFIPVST
Summary of the method: (§1)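 Membranes from CHO cells expressing the human receptor incubated with [³H]AVP and increasing compound concentrations. Nonspecific binding defined with 10 µM lysine vasopressin. Specific binding plotted against compound concentration; affinity derived by non-linear regression. Mean of at least 2 independent experiments in duplicate.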

Vasopressin V2 receptor = Vasopressin V2 receptor (Homo sapiens, UniProt P30518); assay: Displacement of [3H]-AVP from human vasopressin V2 receptor expressed in CHO cell membranes; summary of the method: as §1
Sequence of Vasopressin V2 receptor (P30518 whole entry): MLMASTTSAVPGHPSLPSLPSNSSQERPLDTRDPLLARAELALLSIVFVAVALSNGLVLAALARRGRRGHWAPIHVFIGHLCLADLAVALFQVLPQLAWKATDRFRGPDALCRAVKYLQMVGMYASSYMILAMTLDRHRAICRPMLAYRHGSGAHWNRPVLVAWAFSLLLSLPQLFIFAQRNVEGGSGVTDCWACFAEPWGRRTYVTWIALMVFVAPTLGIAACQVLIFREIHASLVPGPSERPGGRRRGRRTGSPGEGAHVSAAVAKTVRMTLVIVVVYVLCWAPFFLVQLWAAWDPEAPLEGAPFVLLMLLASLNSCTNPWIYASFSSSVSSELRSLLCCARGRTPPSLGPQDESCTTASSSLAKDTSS

Oxytocin receptor = target: T2, Oxytocin receptor (Homo sapiens, UniProt P30559); assay: Displacement of [3H]oxytocin from human oxytocin receptor expressed in CHO cells; assay type: cell-based
T2 sequence (P30559 whole entry): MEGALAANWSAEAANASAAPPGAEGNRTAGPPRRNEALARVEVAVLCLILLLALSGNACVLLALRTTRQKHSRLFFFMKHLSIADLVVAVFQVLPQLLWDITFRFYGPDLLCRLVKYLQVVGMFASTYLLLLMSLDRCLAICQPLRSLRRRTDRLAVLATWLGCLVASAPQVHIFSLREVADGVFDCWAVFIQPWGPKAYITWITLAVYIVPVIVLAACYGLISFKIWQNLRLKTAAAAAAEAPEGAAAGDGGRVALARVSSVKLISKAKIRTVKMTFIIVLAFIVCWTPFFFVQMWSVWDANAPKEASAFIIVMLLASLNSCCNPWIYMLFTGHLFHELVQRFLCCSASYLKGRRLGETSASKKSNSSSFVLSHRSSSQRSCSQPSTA
Summary of the method: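 Intact CHO cells expressing human receptor incubated with [³H]oxytocin plus increasing compound concentrations; 10 µM oxytocin defines nonspecific binding. Ki obtained by non-linear regression of specific binding against compound concentration; values averaged from at least 2 independent duplicate experiments.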

Vasopressin V1b receptor [3] = target: T1, Vasopressin V1b receptor; assay: Antagonist activity at human vasopressin V1B receptor expressed in CHO cells assessed as inhibition of AVP-induced calcium mobilisation by luciferase reporter gene assay; assay type: functional, cell-based
[4] = Solubility of the compound at pH 7.4; assay type: physicochemical; conditions: buffer
Summary of the method: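 Kinetic solubility measured at pH 7.4, reported in mg/L.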

[5] = Lipophilicity, log D of the compound at pH 7.4; assay type: physicochemical; conditions: buffer

Row | SMILES | Ki (Vasopressin V1b receptor [1]) [nM] | further results
1 | COc1ccc(S(=O)(=O)n2c(C)c(CC(=O)NCCCN3CCN(C)CC3)c3cc(F)ccc32)c(C)c1C | 430 | 
2 | COc1ccc(S(=O)(=O)N2CC(C(=O)NCCCN3CCN(C)CC3)c3ccccc32)c(C)c1C (centres undefined) | 1200 | Activity [2]: Active
3 | COc1cc(C)c(S(=O)(=O)N[C@@H](Cc2ccccc2)C(=O)NCCCN(C)C)c(C)c1C | 2000 | 
4 | COc1cc(C)c(S(=O)(=O)N[C@@H](Cc2ccccc2)C(=O)N2CCCN(C)CC2)c(C)c1C | 3200 | 
5 | COc1ccc(S(=O)(=O)n2c(C)c(C(=O)NCCCN3CCN(C)CC3)c3ccccc32)c(C)c1C | 560 | 
6 | COc1cc(C)c(S(=O)(=O)N[C@@H](Cc2ccccc2)C(=O)N(C)CCCN2CCN(C)CC2)c(C)c1C | 1000 | 
7 | COc1ccc(S(=O)(=O)n2c(C)c(C(=O)N3CCCNCC3)c3cc(F)ccc32)c(C)c1C | 310 | 
8 | COc1ccc(S(=O)(=O)n2c(C)c(CC(=O)N(C)CCc3ccccn3)c3cc(F)ccc32)c(C)c1C | 260 | 
9 | COc1cc(C)c(S(=O)(=O)N[C@@H](Cc2ccccc2)C(=O)NCCCN2CCN(C)CC2)c(C)c1C | 250 | 
10 | COc1ccc2c(c1)c(C(=O)N1CCCNCC1)c(C)n2S(=O)(=O)c1ccc(OC)c(C)c1C | 190 | Ki (Vasopressin V1a receptor): > 10000 nM; Ki (Vasopressin V2 receptor): > 10000 nM; Ki (Oxytocin receptor): > 10000 nM; IC50 (Vasopressin V1b receptor [3]): 371 nM; solubility [4]: 72 µg/mL (≈ 148 µM); logD [5]: 2
11 | COc1cc(C)c(S(=O)(=O)N[C@@H](Cc2ccccc2)C(=O)NCCCN2CCOCC2)c(C)c1C | 10000 | 
12 | COc1ccc2c(c1)c(CC(=O)N1CCCNCC1)c(C)n2S(=O)(=O)c1ccc(OC)c(C)c1C | 180 | Ki (Oxytocin receptor): 320 nM
13 | COc1ccc(S(=O)(=O)n2c(C)c(C(=O)N3CCCN(C)CC3)c3ccccc32)c(C)c1C | 500 | 
14 | COc1cc(C)c(S(=O)(=O)N[C@@H](Cc2ccccc2)C(=O)NCCN2CCN(C)CC2)c(C)c1C | 500 | 
15 | COc1cc(C)c(S(=O)(=O)N[C@@H](Cc2ccccc2)C(=O)N[C@@H](Cc2ccccc2)C(=O)N2CCCCC2)c(C)c1C | 630 | 
16 | COc1ccc(S(=O)(=O)n2c(C)c(C(=O)N3CCCNCC3)c3cc(C)ccc32)c(C)c1C | 790 | 
17 | COc1cc(C)c(S(=O)(=O)N[C@@H](Cc2ccccc2)C(=O)NCCCN2CCC(C)CC2)c(C)c1C | 2500 | 
18 | COc1cc(C)c(S(=O)(=O)N[C@@H](Cc2ccccc2)C(=O)N[C@H](Cc2ccccc2)C(=O)N2CCCCC2)c(C)c1C | > 10000 | 
19 | COc1cc(C)c(S(=O)(=O)N[C@@H](Cc2ccccc2)C(=O)N[C@@H](Cc2ccc3ccccc3c2)C(=O)N2CCCCC2)c(C)c1C (Mtr-Phe-[2Nal]-Piperidide) | > 10000 | 
20 | COc1cc(C)c(S(=O)(=O)N[C@@H](Cc2ccccc2)C(=O)NC(Cc2ccc3c(N)nccc3c2)C(=O)N2CCCCC2)c(C)c1C (some centres undefined) | 63 | 
21 | COc1cc(C)c(S(=O)(=O)N[C@@H](Cc2ccccc2)C(=O)NCC(=O)N2CCCCC2)c(C)c1C (Mtr-Phe-Gly-Piperidide) | > 10000 | 
